Results: ChEMBL document CHEMBL1156652, “Antiurolithic effect of lupeol and lupeol linoleate in experimental hyperoxaluria” (J Nat Prod, 2008)
The source made the active and inactive calls.

Legend:
Rattus norvegicus [1] = test: Effect on superoxide dismutase activity in kidney of Wistar rat assessed per mg of protein at 50 mg/kg/day, po for 28 days; type: functional
Outline: (§1)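 Normal male Wistar rats, no ethylene glycol, dosed orally at 50 mg/kg body wt/day for 28 days. Kidney homogenate, 10% in 0.01 M Tris-HCl pH 7.4. SOD unit defined as 50% inhibition of pyrogallol autoxidation; CAT as µmol H2O2 utilized/min. GSH, vitamins C and E as µg/mg protein. Protein by Lowry. Mean ± SEM, 6 rats/group.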

Rattus norvegicus [2] = test: Increase in catalase activity in kidney of ethylene glycol-induced hyperoxaluria Wistar rat model assessed per mg of protein at 50 mg/kg/day, po for 28 days; type: functional
Outline: (§2)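 Ethylene glycol-hyperoxaluric male Wistar rats (0.75% in drinking water, 28 days), co-dosed orally at 50 mg/kg body wt/day. Kidney homogenate, 10% in 0.01 M Tris-HCl pH 7.4. SOD unit defined as 50% inhibition of pyrogallol autoxidation; CAT as µmol H2O2 utilized/min. GSH, vitamins C and E as µg/mg protein. Mean ± SEM, 6 rats/group.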

Rattus norvegicus [3] = test: Effect on catalase activity in kidney of Wistar rat assessed per mg of protein at 50 mg/kg/day, po for 28 days; type: functional; outline: as §1
Rattus norvegicus [4] = test: Increase in glutathione peroxidase activity in kidney of ethylene glycol-induced hyperoxaluria Wistar rat model assessed per mg of protein at 50 mg/kg/day, po for 28 days; type: functional; outline: as §2
Rattus norvegicus [5] = test: Effect on glutathione peroxidase activity in kidney of Wistar rat assessed per mg of protein at 50 mg/kg/day, po for 28 days; type: functional; outline: as §1
Rattus norvegicus [6] = test: Increase in glutathione level in kidney of ethylene glycol-induced hyperoxaluria Wistar rat model assessed per mg of protein at 50 mg/kg/day, po for 28 days; type: functional; outline: as §2
Rattus norvegicus [7] = test: Effect on glutathione level in kidney of Wistar rat assessed per mg of protein at 50 mg/kg/day, po for 28 days; type: functional; outline: as §1
Rattus norvegicus [8] = test: Increase in vitamin C level in kidney of ethylene glycol-induced hyperoxaluria Wistar rat model assessed per mg of protein at 50 mg/kg/day, po for 28 days; type: functional; outline: as §2
Rattus norvegicus [9] = test: Effect on vitamin C level in kidney of Wistar rat assessed per mg of protein at 50 mg/kg/day, po for 28 days; type: functional; outline: as §1
Rattus norvegicus [10] = test: Increase in vitamin E level in kidney of ethylene glycol-induced hyperoxaluria Wistar rat model assessed per mg of protein at 50 mg/kg/day, po for 28 days; type: functional; outline: as §2
Rattus norvegicus [11] = test: Effect on vitamin E level in kidney of Wistar rat assessed per mg of protein at 50 mg/kg/day, po for 28 days; type: functional; outline: as §1
Rattus norvegicus [12] = test: Reduction in ascorbate-induced lipid peroxidation levels in kidney of ethylene glycol-induced hyperoxaluria Wistar rat model assessed as malondialdehyde release per mg of protein at 50 mg/kg/day, po for 28 days; type: functional
Outline: (§3)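 Male Wistar rats given 0.75% ethylene glycol in drinking water for 28 days, with drug orally at 50 mg/kg body wt/day throughout. Kidney homogenized 10% in ice-cold 0.01 M Tris-HCl, pH 7.4. Lipid peroxidation read as malondialdehyde released, with 10 mM ferrous sulfate or 0.2 mM ascorbate as inducer. Mean ± SEM, 6 rats/group.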

Rattus norvegicus [13] = test: Effect on ascorbate-induced lipid peroxidation levels in kidney of Wistar rat assessed as malondialdehyde release per mg of protein at 50 mg/kg/day, po for 28 days; type: functional
Outline: (§4)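 Normal male Wistar rats (120 ± 20 g), no ethylene glycol, given drug orally at 50 mg/kg body wt/day for 28 days. Kidney homogenized 10% in ice-cold 0.01 M Tris-HCl, pH 7.4. Lipid peroxidation read as malondialdehyde released, with 10 mM ferrous sulfate or 0.2 mM ascorbate as inducer. Mean ± SEM, 6 rats/group.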

Rattus norvegicus [14] = test: Reduction in ferrous sulfate-induced lipid peroxidation levels in kidney of ethylene glycol-induced hyperoxaluria Wistar rat model assessed as malondialdehyde release per mg of protein at 50 mg/kg/day, po for 28 days; type: functional; outline: as §3
Rattus norvegicus [15] = test: Effect on ferrous sulfate-induced lipid peroxidation levels in kidney of Wistar rat assessed as malondialdehyde release per mg of protein at 50 mg/kg/day, po for 28 days; type: functional; outline: as §4
Rattus norvegicus [16] = test: Protective effect in kidney of ethylene glycol-induced hyperoxaluria Wistar rat model assessed as normal glomerulus/tubule at 50 mg/kg/day, po for 28 days; type: functional, organism-based
Outline: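 Hyperoxaluria induced with 0.75% ethylene glycol in drinking water for 28 days, with concurrent oral dosing at 50 mg/kg body wt/day. Kidney portions fixed in 10% formalin, stained with hematoxylin and eosin, and examined by light microscopy for glomeruli, tubules, crystal deposits and infiltration.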

Rattus norvegicus [17] = test: Nephrotoxicity in Wistar rat at 50 mg/kg/day, po for 28 days; type: toxicity, organism-based; parameters: route oral; details: in vivo, 672 h
Outline: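 Male Wistar rats (120 ± 20 g), six per group, dosed orally once daily for 28 days, alone or alongside 0.75% ethylene glycol in drinking water to induce hyperoxaluria. After decapitation, kidneys were homogenized (10%) in ice-cold 0.01 M Tris-HCl pH 7.4 for ALP and γ-GT assays, or formalin-fixed, H&E-stained and examined by light microscopy. Data reported as mean ± SEM.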

Rattus norvegicus [18] = test: Renoprotective effect in ethylene glycol-hyperoxaluria Wistar rat model assessed as increase in renal alkaline phosphatase activity per mg of protein at 50 mg/kg/day, po for 28 days; type: functional
Outline: (§5)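 Ethylene glycol given at 0.75% in drinking water for 28 days to male Wistar rats, with concurrent oral dosing at 50 mg/kg body wt/day. Kidney homogenate in 0.01 M Tris-HCl pH 7.4. ALP read as phenol liberated from disodium phenyl phosphate, Folin colour at alkaline pH; γ-GT as p-nitroaniline liberated/min/mg protein. Mean ± SEM, 6 rats/group.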

Rattus norvegicus [19] = test: Effect on renal alkaline phosphatase activity in Wistar rat assessed per mg of protein at 50 mg/kg/day, po for 28 days; type: functional
Outline: (§6)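 Normal male Wistar rats, no ethylene glycol, dosed orally at 50 mg/kg body wt/day for 28 days. Kidney homogenate in 0.01 M Tris-HCl pH 7.4. ALP read as phenol liberated from disodium phenyl phosphate, Folin colour at alkaline pH; γ-GT as p-nitroaniline liberated/min/mg protein. Mean ± SEM, 6 rats/group.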

Rattus norvegicus [20] = test: Renoprotective effect in ethylene glycol-hyperoxaluria Wistar rat model assessed as increase in renal gamma glutamyl transferase activity mg of protein at 50 mg/kg/day, po for 28 days; type: functional; outline: as §5
Rattus norvegicus [21] = test: Effect on renal gamma glutamyl transferase activity in Wistar rat assessed mg of protein at 50 mg/kg/day, po for 28 days; type: functional; outline: as §6
Rattus norvegicus [22] = test: Reduction of lactate dehydrogenase activity in liver of ethylene glycol-induced hyperoxaluria Wistar rat model assessed per mg of protein at 50 mg/kg/day, po for 28 days; type: functional
Outline: (§7)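 Hyperoxaluria produced with 0.75% ethylene glycol in drinking water for 28 days, with concurrent oral dosing at 50 mg/kg body wt/day. Liver and kidney homogenized 10% in ice-cold 0.01 M Tris-HCl pH 7.4. LDH assayed with glyoxylate as substrate; GAO and XO by published methods. Mean ± SEM, 6 rats/group.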

Rattus norvegicus [23] = test: Effect on lactate dehydrogenase activity in liver of Wistar rat assessed per mg of protein at 50 mg/kg/day, po for 28 days; type: functional
Outline: (§8)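 Normal male Wistar rats, no ethylene glycol, given oral dosing at 50 mg/kg body wt/day for 28 days. Liver and kidney homogenized 10% in ice-cold 0.01 M Tris-HCl pH 7.4. LDH assayed with glyoxylate as substrate; GAO and XO by published methods. Mean ± SEM, 6 rats/group.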

Rattus norvegicus [24] = test: Reduction of xanthine oxidase activity in liver of ethylene glycol-induced hyperoxaluria Wistar rat model assessed per mg of protein at 50 mg/kg/day, po for 28 days; type: functional; outline: as §7
Rattus norvegicus [25] = test: Effect on xanthine oxidase activity in liver of Wistar rat assessed per mg of protein at 50 mg/kg/day, po for 28 days; type: functional; outline: as §8
Rattus norvegicus [26] = test: Reduction of glycolic acid oxidase activity in liver of ethylene glycol-induced hyperoxaluria Wistar rat model assessed per mg of protein at 50 mg/kg/day, po for 28 days; type: functional; outline: as §7
Rattus norvegicus [27] = test: Effect on glycolic acid oxidase activity in liver of Wistar rat assessed per mg of protein at 50 mg/kg/day, po for 28 days; type: functional; outline: as §8
Rattus norvegicus [28] = test: Reduction of lactate dehydrogenase activity in kidney of ethylene glycol-induced hyperoxaluria Wistar rat model assessed per mg of protein at 50 mg/kg/day, po for 28 days; type: functional; outline: as §7
Rattus norvegicus [29] = test: Effect on lactate dehydrogenase activity in kidney of Wistar rat assessed per mg of protein at 50 mg/kg/day, po for 28 days; type: functional; outline: as §8
Rattus norvegicus [30] = test: Reduction of xanthine oxidase activity in kidney of ethylene glycol-induced hyperoxaluria Wistar rat model assessed per mg of protein at 50 mg/kg/day, po for 28 days; type: functional; outline: as §7
Rattus norvegicus [31] = test: Effect on xanthine oxidase activity in kidney of Wistar rat assessed per mg of protein at 50 mg/kg/day, po for 28 days; type: functional; outline: as §8
Rattus norvegicus [32] = test: Increase in superoxide dismutase activity in kidney of ethylene glycol-induced hyperoxaluria Wistar rat model assessed per mg of protein at 50 mg/kg/day, po for 28 days; type: functional; outline: as §2

SMILES	Activity (Rattus norvegicus [1])	Activity (Rattus norvegicus [2])	Activity (Rattus norvegicus [3])	Activity (Rattus norvegicus [4])	Activity (Rattus norvegicus [5])	Activity (Rattus norvegicus [6])	Activity (Rattus norvegicus [7])	Activity (Rattus norvegicus [8])	Activity (Rattus norvegicus [9])	Activity (Rattus norvegicus [10])	Activity (Rattus norvegicus [11])	Activity (Rattus norvegicus [12])	Activity (Rattus norvegicus [13])	Activity (Rattus norvegicus [14])	Activity (Rattus norvegicus [15])	Activity (Rattus norvegicus [16])	Activity (Rattus norvegicus [17])	Activity (Rattus norvegicus [18])	Activity (Rattus norvegicus [19])	Activity (Rattus norvegicus [20])	also measured
C=C(C)[C@@H]1CC[C@]2(C)CC[C@]3(C)C(CC[C@@H]4[C@@]5(C)CC[C@H](OC(=O)CCCCCCC/C=C/C/C=C/CCCCC)C(C)(C)[C@@H]5CC[C@]43C)[C@@H]12 (some centres undefined) [LUPEOL LINOLEATE]	5	155.3 µmol/min	164.9 µmol/min	8.01 µg/min	8.32 µg/min	4.59 µg	4.76 µg	1.74 µg	1.89 µg	0.97 µg	1.06 µg	4.95 nmol	4.45 nmol	13.38 nmol	12.2 nmol	Active	Non-toxic	1.65 µmol/min	1.68 µmol/min	8.62 nmol/min	Activity (Rattus norvegicus [21]): 8.79 nmol/min; Activity (Rattus norvegicus [22]): 2.39; Activity (Rattus norvegicus [23]): 2.33; Activity (Rattus norvegicus [24]): 1.39; Activity (Rattus norvegicus [25]): 1.28; Activity (Rattus norvegicus [26]): 3.12 nmol; Activity (Rattus norvegicus [27]): 2.75 nmol; Activity (Rattus norvegicus [28]): 2.26; Activity (Rattus norvegicus [29]): 2.01; Activity (Rattus norvegicus [30]): 0.97; Activity (Rattus norvegicus [31]): 0.9; Activity (Rattus norvegicus [32]): 4.82
C=C(C)[C@@H]1CC[C@]2(C)CC[C@]3(C)[C@H](CC[C@@H]4[C@@]5(C)CC[C@H](O)C(C)(C)[C@@H]5CC[C@]43C)[C@@H]12 [LUPEOL]	5.04	141.6 µmol/min	164.2 µmol/min	7.11 µg/min	8.31 µg/min	4.27 µg	4.75 µg	1.6 µg	1.86 µg	0.91 µg	1.04 µg	5.11 nmol	4.5 nmol	15.11 nmol	12.14 nmol	Active	Non-toxic	1.53 µmol/min	1.72 µmol/min	8.28 nmol/min	Activity (Rattus norvegicus [21]): 8.73 nmol/min; Activity (Rattus norvegicus [22]): 2.42; Activity (Rattus norvegicus [23]): 2.35; Activity (Rattus norvegicus [24]): 1.54; Activity (Rattus norvegicus [25]): 1.31; Activity (Rattus norvegicus [26]): 3.61 nmol; Activity (Rattus norvegicus [27]): 2.77 nmol; Activity (Rattus norvegicus [28]): 2.41; Activity (Rattus norvegicus [29]): 2.05; Activity (Rattus norvegicus [30]): 1.09; Activity (Rattus norvegicus [31]): 0.93; Activity (Rattus norvegicus [32]): 4.67
